# Screening data as filed in PubChem.
# Kir21 inh: blocks the mouse Kir2.1 inward-rectifier potassium channel; P35561; HEK293-Kir2.1, FluxOR thallium flux fluorescence; stronger effect = lower value; B-score at 10 µM; hit rate 0.85% among 310,000; AID 1672;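 active = fluorescence ratio B-score at or below minus 3 SD of library scores, with starting-brightness B-score within 2 SD, cut at about -4.2 in these data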;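 also: channel flux triggered by added potassium and thallium sulfate stimulus; B-score of peak minus minimum fluorescence over baseline after thallium stimulus; more negative B-score means stronger Kir2.1 block with less thallium influx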
# Target sequence (P35561 whole entry, looked up): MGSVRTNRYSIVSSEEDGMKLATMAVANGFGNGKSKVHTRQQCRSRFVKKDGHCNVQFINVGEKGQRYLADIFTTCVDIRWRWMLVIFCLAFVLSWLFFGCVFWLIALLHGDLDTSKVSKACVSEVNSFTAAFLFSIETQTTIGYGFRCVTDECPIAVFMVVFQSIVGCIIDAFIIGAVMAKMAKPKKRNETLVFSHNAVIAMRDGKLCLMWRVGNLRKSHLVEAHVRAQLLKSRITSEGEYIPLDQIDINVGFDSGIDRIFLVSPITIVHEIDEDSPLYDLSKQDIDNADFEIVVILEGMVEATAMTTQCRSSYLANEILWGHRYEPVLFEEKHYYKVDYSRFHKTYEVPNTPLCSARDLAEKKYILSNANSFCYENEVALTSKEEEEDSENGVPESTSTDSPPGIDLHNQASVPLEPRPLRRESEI
# KCNQ1 act: potentiates or activates the human KCNQ1 potassium channel | P51787 | AID 2648 | CHO-K1 KCNQ1, thallium flux FluxOR fluorescence; stronger effect = higher value | B-score at 10 µM | hit rate 0.35% among 310,000;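 active = fluorescence ratio B-score, a plate-corrected score, at least three library SD, with initial intensity B-score within 5 SD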
#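 Doses: Single concentration per compound, DMSO matched to controls | Test system: KCNQ1-transfected CHO-K1 cells | Timing: 90 min dye loading and 20 min compound exposure, both at room temperature | Measured by: Kinetic FluxOR thallium fluorescence, 10-s 1-Hz baseline, 110-s post-stimulus read | Medium: Assay buffer with matched DMSO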
# hERG rescue: compounds protecting human hERG from proarrhythmic drug block. Q12809. CHO-hERG, FluxOR thallium flux, dofetilide IC70 present. activation (rescue from dofetilide block), less the hit threshold, % at 10 µM. hit rate 0.51% among 310,000. AID 1511;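 active = activation above the mean of controls blocked by dofetilide plus 5 SD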;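 also: thallium influx through hERG after potassium depolarization seen as dye fluorescence rise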
# KCNQ1 block: blocks the human KCNQ1 potassium channel. P51787. CHO-K1 KCNQ1, FluxOR thallium flux fluorescence; stronger effect = higher value. B-score at 10 µM. hit rate 1.3% among 310,000. AID 2642;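 active = compounds whose thallium flux B-score, printed positive for inhibition, exceeds three library SD while starting fluorescence stays within three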;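 also: channel opened by potassium depolarization with thallium stimulus after 20 min compound exposure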
# KCNK9 inh: human KCNK9 channel inhibition; Q9NPC2; HEK293 KCNK9, FluxOR thallium flux fluorescence; stronger effect = lower value; B-score at 10 µM; hit rate 1.2% among 310,000; AID 488922;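 active = ratio B-score over 3 SD below the library mean, with starting fluorescence within 5 SD of its mean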;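 also: negative B-score means less thallium flux so channel inhibition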
# Target sequence (Q9NPC2 whole entry, looked up): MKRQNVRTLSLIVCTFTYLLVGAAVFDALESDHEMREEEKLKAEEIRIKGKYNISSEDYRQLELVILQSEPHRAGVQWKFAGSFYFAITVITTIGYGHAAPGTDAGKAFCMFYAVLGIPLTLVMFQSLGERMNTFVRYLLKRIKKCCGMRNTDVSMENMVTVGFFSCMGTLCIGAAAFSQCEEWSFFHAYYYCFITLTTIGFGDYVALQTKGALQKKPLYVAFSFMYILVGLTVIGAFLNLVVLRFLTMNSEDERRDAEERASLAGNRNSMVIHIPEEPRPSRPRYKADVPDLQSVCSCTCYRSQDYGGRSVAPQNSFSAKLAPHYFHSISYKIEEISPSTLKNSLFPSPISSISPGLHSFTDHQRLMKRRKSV
# KCNK3 inh: human KCNK3 channel inhibition, primary screen | CHO-KCNK3 thallium flux, FluxOR fluorescence; stronger effect = lower value | hit rate 0.84% among 340,000 | O14649 | B-score at 10 µM;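 active = B-score under library mean minus 4 SD, starting fluorescence ratio at most library mean plus 5 SD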;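 also: more negative B-score means stronger inhibition of thallium flux through KCNK3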
# KCNQ1 block val: confirmation of human KCNQ1 potassium channel inhibitors; KCNQ1 cell line, FluxOR thallium flux fluorescence; AID 588353; inhibition, % at 10 µM; shares compounds with KCNQ1 block; hit rate 93% among 1,600;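 active = primary screen active, with duplicate mean exceeding buffer control mean plus 3 SD of buffer wells, cut at about 28% in these data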;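 also: 0% = buffer control ratio and 100% = XE991 inhibitor control ratio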
# CHO KCNQ1 ctr: activity in parental CHO cells lacking KCNQ1. shares compounds with KCNQ1 block. parental CHO-K1, FluxOR thallium flux fluorescence ratio; stronger effect = lower value; zero means no signal rise above baseline. fluorescence ratio (Tl flux) at 10 µM. hit rate 21% among 1,600;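 active = mean of duplicate thallium-flux fluorescence ratios in parental host cells more than 5 SD below the buffer control mean, cut at about 0.38 in these data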;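 also: ratio is peak minus minimum fluorescence divided by baseline fluorescence; actives read low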
# KCNQ1 ephys val: confirmation of human KCNQ1 potassium channel inhibitors by electrophysiology | KCNQ1-CHO cells, automated patch clamp current | hit rate 20% among 490 | shares compounds with KCNQ1 block | calls only at 10 µM;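 active = KCNQ1 current drop exceeding 3 SD of negative control wells, seen in both duplicate runs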;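 also: steady state current during a 2 s step from -80 to +40 mV; negative values mean current inhibition and positive values mean potentiation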
# KCNQ2 inh: KCNQ1 inhibitor that also blocks rat KCNQ2 channel; KCNQ2 cells, FluxOR thallium flux fluorescence; inhibition, % at 10 µM; hit rate 71% among 1,600; shares compounds with KCNQ1 block; AID 651746;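 active = mean percent inhibition of the KCNQ2 thallium signal more than 5 SD above the buffer-only control wells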;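 also: KCNQ2 expressed in CHO cells; 0% = buffer control wells and 100% = XE-991 inhibitor control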
# KCNQ1 KCNE1 spec: KCNQ1 inhibitor that also blocks human KCNQ1/KCNE1 channel; inhibition, % at 10 µM; AID 652147; KCNQ1/KCNE1 cells, FluxOR thallium flux fluorescence; hit rate 77% among 1,600; shares compounds with KCNQ1 block;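 active = mean percent inhibition of duplicate wells above the buffer-only control mean plus 3 SD of those controls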;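 also: 0% = buffer only wells and 100% = XE-991 inhibitor control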
# KCNK9 block conf: human KCNK9 inhibitor confirmation | shares compounds with KCNK9 inh | HEK293 KCNK9 cells, FluxOR thallium flux fluorescence | inhibition, % at 10 µM | hit rate 43% among 4,900 | AID 492992;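 active = thallium signal inhibited by more than 5 SD of the compound-free buffer control wells, on both duplicate plates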;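 also: 0% = assay buffer control wells without compound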
# Kir21 sel: tests whether KCNK9 modulators also affect mouse Kir2.1; inhibition, % at 10 µM; shares compounds with KCNK9 inh; hit rate 4% among 4,900; Kir2.1 cells, FluxOR thallium flux fluorescence;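 active = thallium signal drop more than 5 SD beyond the mean of the no-compound control wells, seen in both duplicate plates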;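 also: signal is fluorescence rise after thallium addition divided by baseline fluorescence; plate controls were assay buffer only for no effect and full block by chlorpromazine control for full effect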
# HEK293 Tl ctr: second counter-screen for KCNK9 modulators: effect in non-induced cells; shares compounds with KCNK9 inh; non-induced KCNK9-HEK293, FluxOR thallium flux; inhibition, % at 10 µM; hit rate 40% among 4,900; AID 492997;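 active = thallium signal drop beyond 5 SD of the untreated control mean, on both duplicate plates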;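 also: plate controls were buffer only IC0 wells for no effect and SID17386958 at its maximal inhibitory level for full effect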
# KCNK3 confirm: confirmation of human KCNK3 two-pore domain potassium channel inhibitors. shares compounds with KCNK3 inh. CHO-KCNK3 thallium flux, FluxOR fluorescence; 0% buffer, 100% carvedilol maximal block. ratio percent of control, % at 10 µM. AID 651638. hit rate 99% among 2,400;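 active = ratio percent of control, averaged over triplicates, above buffer control mean plus 5 SD, cut at about 64% in these data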;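 also: ratio is the fluorescence rise from min to max over baseline after thallium stimulus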
# KCNK3 uninduced: activity in cells without induced KCNK3 expression; thallium flux ratio (lower = more inhibition) at 10 µM; non-induced KCNK3 parental cells, FluxOR thallium flux; stronger effect = lower value; hit rate 40% among 2,400; shares compounds with KCNK3 inh; AID 651747;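 active = thallium flux ratio, averaged over three wells, more than 5 SD below the buffer control mean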;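 also: host cells are CHO cells without KCNK3 induction; ratio is peak minus trough fluorescence over baseline then normalized to buffer controls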
# Active calls of the source: *; i = inactive; x = no result given; + = active, no number. The list is not random: actives were taken first. Their share in the collection is about 3.7%.
SMILES,Kir21 inh,KCNQ1 act,hERG rescue,KCNQ1 block,KCNK9 inh,KCNK3 inh,KCNQ1 block val,CHO KCNQ1 ctr,KCNQ2 inh,KCNQ1 KCNE1 spec,KCNK3 confirm,KCNK3 uninduced,others
CCOC(=O)N1CCC(n2c(SCC(=O)Nc3ccccc3OC)nc3ccccc3c2=O)CC1,0.64,i,-8,6*,i,-8.9*,82*,0.38*,109%*,136%*,110*,0.15*,KCNK9 block conf=i;Kir21 sel=i;HEK293 Tl ctr=i
CCCCNC(=S)Nc1ccc(SC(F)F)cc1,1.2,i,-14,8*,-7.7*,-10*,91*,0.49,i,61%*,121*,0.15*,KCNQ1 ephys val=+
CC1C(=O)N(Cc2ccccc2F)c2ccccc2N1C(=O)c1c(F)cccc1F (centres undefined),0.01,i,-19,15*,-7.7*,-9*,58*,0.44,78%*,50%*,87*,i,
O=S(=O)(Nc1ccccc1O)c1ccc(-c2ccccc2)cc1,-2.2,i,-11,15*,i,-11*,136*,0.39,94%*,76%*,120*,i,KCNQ1 ephys val=i
CCn1cc(CNC(=O)c2cc(COc3ccc(F)cc3Cl)on2)cn1,0.26,i,-4,i,i,i,x,x,x,x,x,x,
Cc1ccc(Cl)cc1N1CCN(C(=O)c2cc3c(=O)n(C)c4ccccc4c3n2C)CC1,-0.74,i,-12,15*,i,-16*,120*,0.4,126%*,i,137*,i,KCNQ1 ephys val=i
Cc1c(C(=O)Nc2cccc(Cl)c2)c2ccccn2c1CCc1ccncc1,-1.9,i,-11,9*,i,-10*,159*,0.36*,123%*,+,134*,0.12*,
Cc1cccc(C(=O)Nc2scc(-c3ccc(Br)cc3)c2C(=O)O)c1,2.2,i,-8,i,i,i,x,x,x,x,x,x,
Cc1cccc(OCCCC(=O)N2CCCc3ccccc32)c1C,-0.4,i,-17,i,i,i,x,x,x,x,x,x,KCNK9 block conf=i;Kir21 sel=i;HEK293 Tl ctr=i
COc1ccccc1NCC(=O)NC(=O)NC1CCCCC1,x,x,x,x,x,i,x,x,x,x,x,x,
Cc1cc(SCC(=O)N2CCC(c3noc4ccc(F)cc34)CC2)nc2ccccc12,1,i,-12,i,i,i,x,x,x,x,x,x,KCNK9 block conf=i;Kir21 sel=i;HEK293 Tl ctr=i
CC(C)(CN1CCN(C(c2ccccc2)c2ccccc2)CC1)NS(=O)(=O)c1ccccc1,-0.16,i,-2,6*,-9.6*,i,106*,0.44,i,116%*,103*,0.16*,KCNQ1 ephys val=i;KCNK9 block conf=40%*;Kir21 sel=i;HEK293 Tl ctr=47%*
CCCc1nc(SCC(=O)N2CCC(Cc3ccccc3)CC2)c2c(=O)n(C)c(=O)n(C)c2n1,-0.4,i,-34,6*,i,i,98*,0.41,i,i,x,x,KCNK9 block conf=i;Kir21 sel=i;HEK293 Tl ctr=i
O=C(NNS(=O)(=O)c1ccc([N+](=O)[O-])cc1)c1ccccc1,x,x,x,x,x,i,x,x,x,x,x,x,
Cc1ccc(C)c(NC(=S)N(Cc2ccc(Cl)cc2)Cc2ccc(C(=O)O)cc2)c1,-1.2,i,-11,i,i,i,x,x,x,x,x,x,
O=c1c2c3c(sc2n(CCN2CCCCC2)c(=O)n1Cc1ccco1)CCCCC3,4.4e-16,i,-14,i,i,i,x,x,x,x,x,x,KCNK9 block conf=i;Kir21 sel=i;HEK293 Tl ctr=i
Cc1cc(C)n(-c2cc(C(C)(C)C)nc3c(-c4ccccc4)cnn23)n1,-0.65,i,-8,8*,i,-13*,85*,0.5,i,114%*,108*,i,
CCN(C(=O)c1cc2c(s1)-c1ccccc1OC2)c1cc(OC)ccc1OC,-0.55,i,-7,7*,-17*,-14*,110*,0.37*,96%*,185%*,132*,0.12*,KCNK9 block conf=68%*;Kir21 sel=i;HEK293 Tl ctr=32%*
COc1ccc(C(=O)COC(=O)C(CCSC)NS(=O)(=O)c2ccc(Cl)cc2)cc1 (centres undefined),-0.67,i,-5,i,i,i,x,x,x,x,x,x,KCNK9 block conf=i;Kir21 sel=i;HEK293 Tl ctr=i
CCN(CC)S(=O)(=O)c1cc(NC(=O)C2CCN(c3ncnc4sc(C)c(C)c34)CC2)ccc1Cl,1.3,i,-17,6*,i,-9.6*,58*,0.46,72%*,95%*,102*,0.16*,
Cc1sc2ncnc(N3CCC(C(=O)Nc4cc(Cl)ccc4Cl)CC3)c2c1C,0.15,i,-15,11*,i,-10*,71*,0.46,123%*,99%*,127*,0.13*,
Cc1cc(C)n2nnnc2n1,-1.5,i,-10,i,i,i,x,x,x,x,x,x,
COc1cccc(-c2cc3nc4c(c(NCC(C)(C)CN(C)C)n3n2)CCCC4)c1,0.8,i,-10,9*,i,-10*,86*,0.45,95%*,116%*,120*,i,
